Test results published in PubChem BioAssay AID1136 (Sanford-Burnham Center for Chemical Genomics, 2008).
In all, about 200,000 compounds went through this assay and fewer than 10 were called active. A selection follows. Values without a mark were called inactive.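 The calls were made as follows: active = activation factor at least 2 at 20 µM; inactive = the rest.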

target: Alkaline phosphatase, tissue-nonspecific isozyme (Homo sapiens) (UniProt P05186); experiment: activation of human TNAP, high DEA acceptor – biochemical, luminescence, uHTS, primary screen (AID 1136); conditions: purified TNAP, CDP-star luminescence, 1 M DEA, 30 min; at 20 µM; hits give high values; 0 = EDTA background, 1 = DMSO-only activity
Sequence (P05186 whole entry, looked up): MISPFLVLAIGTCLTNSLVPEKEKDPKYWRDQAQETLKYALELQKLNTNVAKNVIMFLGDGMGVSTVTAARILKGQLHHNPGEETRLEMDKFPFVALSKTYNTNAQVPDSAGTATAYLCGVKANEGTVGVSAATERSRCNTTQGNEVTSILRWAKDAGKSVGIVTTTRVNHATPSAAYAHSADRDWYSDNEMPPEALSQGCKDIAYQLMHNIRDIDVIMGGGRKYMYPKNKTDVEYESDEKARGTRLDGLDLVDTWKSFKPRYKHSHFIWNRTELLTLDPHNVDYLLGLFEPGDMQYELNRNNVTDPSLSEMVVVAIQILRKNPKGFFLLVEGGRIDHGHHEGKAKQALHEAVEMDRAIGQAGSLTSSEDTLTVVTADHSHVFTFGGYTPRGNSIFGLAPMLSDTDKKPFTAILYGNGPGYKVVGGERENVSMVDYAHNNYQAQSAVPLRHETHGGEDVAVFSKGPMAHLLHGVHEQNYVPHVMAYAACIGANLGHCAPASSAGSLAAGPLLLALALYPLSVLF
Procedure, shortened: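 Test system – human TNAP · Doses – 20 µM single point · Incubation – 30 min, room temperature · Signal – luminescent substrate turnover signal · Read-out basis – activation factor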

Compound	activation factor
CN(C)C(CNC(=O)c1ccc(S(=O)(=O)NCc2ccco2)cc1)c1ccccc1 (stereo unspecified)	1
CN(C)/C=C(/C(=O)c1ccccc1)S(=O)(=O)c1ccc(Cl)cc1	1
CN(C)S(=O)(=O)c1ccc2oc(SCC(=O)Nc3ccccc3F)nc2c1	1
Cc1cc(C)cc(OCC(=O)Nc2ccc(S(=O)(=O)Nc3ccccn3)cc2)c1	1
Cc1ccccc1-c1n[nH]c(=S)n1/N=C/c1ccc(-c2ccccc2Br)o1	0.9
COc1ccc(C(=O)Nc2c(Cl)cc(Cl)cc2C(=O)N2CCC(C)CC2)cc1	1
COc1ccc(OC)c(C2C3=C(N=c4s/c(=C\c5cccc(O)c5)c(=O)n42)c2ccccc2CC3)c1 (stereo unspecified)	0.9
Cc1ccc(C(=O)NC(=S)Nc2ccc(N3CCOCC3)cc2)cc1	1
Cn1ncc(N2CCN(S(=O)(=O)c3ccc(Br)cc3)CC2)c(Cl)c1=O	1.1
CCc1ccccc1NC(=S)N(CCN1CCCCCC1)Cc1ccco1	1
CCOc1c2ccc(C(=O)NC3CCCc4ccccc43)cc2nn1CC (stereo unspecified)	1
O=C(N/N=C/c1ccc(OCC2COCCO2)cc1)c1ccc(Br)cc1 (stereo unspecified)	1
Cc1c(NC(=S)NC(=O)CCc2ccccc2)c(=O)n(-c2ccccc2)n1C	1.1
COc1ccc(C(=O)CSc2nc(C)cc(C)n2)cc1[N+](=O)[O-]	1
COC(=O)c1ccc(C(NC(=O)OCc2ccccc2)/C(C)=C/[C@@H](C)C(=O)NCc2ccc(OC)c(OC)c2)cc1 (stereo partly specified)	1.1
O=S(=O)(Nc1ncccn1)c1ccc(NS(=O)(=O)c2cccc(Cl)c2Cl)cc1	1
CCOc1ccc(C(=O)Nc2nccs2)cc1[N+](=O)[O-]	1
CN(C)S(=O)(=O)c1cccc(NC(=O)COC(=O)c2cc(=O)[nH]c(=O)[nH]2)c1	1
COc1ccc(CNc2c(CO)cnc3c2cnn3C)cc1	1
Cn1cccc1/C=C1\SC(=O)N(CC(=O)Nc2ccc(F)cc2)C1=O	1.1
Clc1ccc(CN2CCN(/N=C/c3cccnc3)CC2)cc1	1
CCOC(=O)C1(Cc2cccc(OC)c2)CCCN(S(=O)(=O)c2cccnc2)C1 (stereo unspecified)	1.1
Cc1ccc(S(=O)(=O)N2CCN(C(=O)c3cccs3)CC2)cc1	1
C=CS(=O)c1sc(Cl)c(N2CCOCC2)c1[N+](=O)[O-] (stereo unspecified)	1

Compound	activation factor
CC(=O)Nc1ccc(/C=N/NC(=O)c2cccs2)cc1	1
CCN(CC)CCCNC(=O)c1ccc2c(=O)n(Cc3ccc4c(c3)OCO4)c(=S)[nH]c2c1	1
COC(=O)c1ccc(-n2cnc3ccccc32)nc1	1
COc1cc(OC)nc(S(C)(=O)=O)n1	1
COc1ccc(/C=N/NC(=O)c2ccncc2)cc1CN1CCCc2ccccc21	1
COc1ccc(C)cc1NC(=O)NCc1ccccn1	1
CCc1ccc(CN(C)Cc2nc(Cc3ccccc3)no2)nc1	1.1
CCCCC(=O)NCc1ccc(F)cc1	1.1
C=CCN1C(=O)C(Cc2ccc(OCC)cc2)SC1=Nc1ccc(C(=O)O)cc1 (stereo unspecified)	1
Cc1ccc(NS(=O)(=O)c2ccc(C)c(NC(=O)COc3ccc4ccccc4c3)c2)c(C)c1	1
COc1ccc(C(=O)Nc2ccc(NC(=O)C(C)C)nc2)cc1	1.1
CCNc1nc(-c2cc3ccccc3o2)cs1	1.1
C/C(=N/OC(=O)c1cccc(C(F)(F)F)c1)c1cnccn1	1
O=C(CNC(c1ccccc1)c1ccccc1)Nc1ccc(F)cc1	1
Cc1cc(C)n(-c2ccc(C(=O)O)cc2[N+](=O)[O-])n1	1
CCCC(=O)n1nc(NCc2ccc(OC)cc2)nc1NCc1ccc(OC)cc1	1
CC1(c2cccc([N+](=O)[O-])c2)CC(C)(C)N(C(=O)c2ccccc2)c2ccccc21 (stereo unspecified)	1
Cc1ccc(CN2CCC(N3CCC(C(=O)NCC4CCCO4)CC3)CC2)o1 (stereo unspecified)	1
O=C(Nc1ccc(C(=O)O)cc1)/C(=C/c1ccc([N+](=O)[O-])cc1)NC(=O)c1ccccc1	1
CCn1c(COc2ccccc2)nnc1SCC(=O)NCc1ccco1	1
Oc1cccc(C2c3[nH]c4ccccc4c3CCN2Cc2cnn(-c3ccccc3)c2)c1 (stereo unspecified)	1
C/C(=N/NC(=O)CCc1ccccc1)c1ccco1	1
O=C(CCl)NNc1cccc(Cl)n1	1
CCCc1c(C)nc2c(Br)cccc2c1Cl	1

Compound	activation factor
CCOC(=O)C(NC(C)=O)C(=O)Nc1ccc(OC)cc1 (stereo unspecified)	1.1
Cn1c2c(c(=O)n(C)c1=O)C(c1cccc([N+](=O)[O-])c1)Nc1ccccc1O2 (stereo unspecified)	1
Cc1cccc(C)c1OCC(=O)NC(Cc1c[nH]c2ccccc12)C(=O)O (stereo unspecified)	0.9
COc1ccccc1CN(C)C(=O)C1(c2ccc(Cl)cc2)CC1	1
CCOC(=O)c1ccccc1NC(=O)CSc1nc2ccccc2c(=O)[nH]1	1
Cc1nn(C)cc1C(=O)Nc1ccccc1Br	1
Cc1ccc(CNC(=O)c2ccccc2CCc2ccccc2)cc1	1.1
CCN(CC)CCNC(=O)c1ccc(NS(=O)(=O)c2ccc3c(c2)OCCO3)cc1	1
C=CCC1(CC=C)CCCN1C(=O)CC1C(=O)NCCN1Cc1ccccc1OC (stereo unspecified)	1
CCOC(=O)C1=NOC(Cn2cc(C(C)=O)c(=O)[nH]c2=O)C1 (stereo unspecified)	1
Cc1[nH]c2ccccc2c1/C=C(/C#N)C(=O)NC(C)C	1
COc1ccc([N+](=O)[O-])cc1NC(=O)C(C)OC(=O)C1c2ccccc2Oc2ccccc21 (stereo unspecified)	1
Nc1nc(NC(=O)/C=C/c2ccccc2)nn1-c1ccccc1	1
O=C(O)c1ccc2c3c(cccc13)C(=O)N(OS(=O)(=O)c1ccccc1)C2=O	1
O=C(CN1CCN(c2ccc(O)cc2)CC1)NC1CCCc2ccccc21 (stereo unspecified)	1
CCOC(=O)c1sc(=NC(=O)/C=C/c2cccs2)n(C)c1C	1
CNC(=S)Nc1ccc([N+](=O)[O-])cc1	1
CCOC(=O)c1sc(/N=C/C2=C(O)CC(C)(C)CC2=O)c(C(=O)OCC)c1C	1
CN1CCN(c2ccc(NC(=O)c3ccc4c(c3)OCCO4)cc2Cl)CC1	1.1
COc1ccc(Sc2nc(-c3ccccc3)ncc2OC)cc1	1
Cc1ccc2[nH]c(C(=O)O)c(NC(=O)c3ccccc3[N+](=O)[O-])c2c1	1
CCCCN(CC)C(=S)Nc1ccc2nc3n(c(=O)c2c1)CCCCC3	1
O=C(CCNC(=O)c1ccc([N+](=O)[O-])cc1)Nc1ccccc1N1CCOCC1	1
Cc1cccc(C)c1NC(=O)Nc1ccccc1-n1ccnc1	1.1

Compound	activation factor
COc1ccc(-c2[nH]ncc2CN(C)Cc2cccnc2)c(F)c1	1
Clc1ccc(-n2nnnc2-c2cnc(-c3ccccn3)nc2-c2cccs2)cc1	1
O=C(CS(=O)(=O)c1ccccc1)Nc1ccc(S(=O)(=O)Nc2ccccn2)cc1	1
O=C(O/N=C(/c1ccccc1)c1ccncc1)c1ccccc1[N+](=O)[O-]	1.1
Cc1nc2c(C(=O)NCc3cccs3)cnn2c(C)c1Cc1ccc(F)cc1	1
Cc1ccc(-n2cnc3ncnc(-c4ccccc4)c32)cc1	1.1
COC(=O)COc1cccc2c(=O)n(CC(=O)NCCc3ccc(OC)c(OC)c3)ccc12	1
N=C1C(c2nc3ccccc3[nH]2)=C(O)CN1NC(=O)c1c[nH]c2ccccc12	1.1
Cc1ccc(CN(Cc2cccnc2)C(=S)Nc2cc(Cl)ccc2C)cc1	1.1
COc1ccc(C(=O)NC(=S)Nc2ccc(Cl)cn2)cc1OC	1.1
Cc1cc([N+](=O)[O-])nn1CC(=O)Nc1ccc(Cc2ccncc2)cc1	1
O=C(NCc1nnc(SCC(=O)N2CCCc3ccccc32)o1)c1ccccc1F	1
COc1ccc(N2CCN(C(=O)CNS(=O)(=O)c3ccc(C)c(C)c3)CC2)cc1	1.1
CC(=O)N1CCc2cc(Br)cc(S(=O)(=O)CCC(=O)Nc3c(C)n(C)n(-c4ccccc4)c3=O)c21	1
CC1CCC(C(C)C)C(=O)/C1=C\c1ccc(NC(=O)CCC(=O)O)cc1 (stereo unspecified)	1.1
COCCCNC(=O)Cn1c(=O)n(Cc2ccccc2Cl)c(=O)c2cc(OC)c(OC)cc21	1
O=C(Cc1c(F)cccc1Cl)Nc1ccc(-n2cnnn2)cc1	1
Cc1cc(N2CCOCC2)nc(-c2ccc(Br)cc2)n1	1
NC(=O)COc1ccc(C23CC4CC(CC(C4)C2)C3)cc1	1.1
Cc1ccc(O)c(-c2cc(C(=O)Nc3c(C)n(C)n(-c4ccccc4)c3=O)[nH]n2)c1	1
CC(=O)c1ccc(NC(=O)c2ccc3c(Cl)c4c(nc3c2)CCCC4)cc1	1
CC(=O)N1C(C)c2ccccc2C(C)(C)CC12CCCCC2 (stereo unspecified)	1
CCN(c1ccc(NC(=O)COC(=O)CCc2nc3ccccc3n2-c2ccccc2)cc1)C(C)C	1
Cc1ccnc(NC(=O)c2ccco2)n1	1
